Data on 18 compounds can be found in paper PMC10286757 (Chemmedchem, 2022).

In series [1] the test system is Plasmodium falciparum strain 3D7. In words: parasite lactate dehydrogenase. The class given is cell-based. To be noted: for viability at 20 µM / IC50: Plasmodium falciparum, 3D7, 48 h; for viability at 20 µM: read-out: Pf 3D7 % cell viability at 20 μM; for antiplasmodial activity in vitro (in words): Pf 3D7, pLDH assay, low micromolar range; for IC50: read-out: Pf 3D7 IC50.

The nature of series [2]: HeLa cell cytotoxicity assay. The class given is cell-based. To be noted: human, HeLa cells. In a few lines: (§1)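 HeLa cells were seeded at 2×10^4 per well in DMEM with 10 % FBS, 2 mM L-glutamine and antibiotics, then held overnight at 37 °C in 5 % CO2. Test compound was added to a final 20 μM for 48 h. Resazurin was then added to a final 50 μM for 4 h, and resorufin fluorescence was read at Ex560/Em590. Cell-free background was subtracted and results expressed as % viability against untreated wells.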

Series [3] concerns the target T1, PfCDPK4 (Plasmodium falciparum, UniProt Q8IBS5).
T1 sequence (Q8IBS5 1-528): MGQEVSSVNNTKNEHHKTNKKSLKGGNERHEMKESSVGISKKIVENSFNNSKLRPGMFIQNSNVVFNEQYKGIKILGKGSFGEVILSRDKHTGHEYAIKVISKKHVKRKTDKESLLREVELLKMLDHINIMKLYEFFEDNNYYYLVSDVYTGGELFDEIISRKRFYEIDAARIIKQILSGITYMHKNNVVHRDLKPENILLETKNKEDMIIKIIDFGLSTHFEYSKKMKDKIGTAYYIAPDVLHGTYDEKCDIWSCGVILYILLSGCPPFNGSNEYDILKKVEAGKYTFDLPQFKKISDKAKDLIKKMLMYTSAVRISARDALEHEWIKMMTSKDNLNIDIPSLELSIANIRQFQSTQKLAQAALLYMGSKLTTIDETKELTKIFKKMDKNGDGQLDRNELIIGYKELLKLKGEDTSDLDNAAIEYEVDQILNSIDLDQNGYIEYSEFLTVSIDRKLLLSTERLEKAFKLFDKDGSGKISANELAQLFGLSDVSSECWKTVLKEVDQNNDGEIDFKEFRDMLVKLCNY
The experiment in a line: Kinase Glo luciferase enzyme activity assay, recombinant PfCDPK4. The class given is biochemical. In a few lines: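 Recombinant PfCDPK4 was expressed in Rosetta E. coli at 20 °C by auto-induction, then purified by IMAC and size exclusion. The enzyme was used at 180 nM with 40 μM Syntide-2 and serial inhibitor dilutions in 20 mM HEPES pH 7.5, 0.1 % BSA, 10 mM MgCl2, ±1 mM CaCl2, 1 mM EGTA. Reactions were started with 10 μM ATP and run 90 min at 30 °C. Remaining ATP was read by Kinase-Glo luminescence, with positive and DMSO controls on each plate.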
(In general: In Kinase-Glo more light means more ATP remaining.)

The test system of series [4] is HeLa cells. In words: HeLa cell cytotoxicity assay. The class given is cell-based. To be noted: single concentration 20 μM. The essentials: as §1

For `COc1ccc2cc(-c3cn(CC4CC4)c4ncnc(N)c34)ccc2c1` [2 a, 7‐(Cyclopropylmethyl)‐5‐(2‐methoxynaphthalen‐6‐yl)‐7H‐pyrrolo[2,3‐d]pyrimidin‐4‐amine], the viability – broadly, a read-out of living cells in per cent, often relative to untreated cells – at 20 µM in series [1] worked out at 103 ± 8%. Also, in series [2], the viability at 48 h, 20 µM is 93.6 ± 7.1%.
Turning to `CCOc1ccc2cc(-c3cn(CC4CC4)c4ncnc(N)c34)ccc2c1` [2 b, 7‐(Cyclopropylmethyl)‐5‐(2‐ethoxynaphthalen‐6‐yl)‐7H‐pyrrolo[2,3‐d]pyrimidin‐4‐amine], in series [1], the “antiplasmodial activity in vitro (in words)” value (from here on “antiplasmodial activity”) is “moderate antiplasmodial activity”; the viability at 20 µM was determined as 24.1 ± 3.8%; the concentration for half-maximal inhibition (IC50) – broadly, the concentration at which inhibition is half-maximal – came out at 18700 ± 800 nM. For the same compound, the IC50 in series [3] stood at 369 ± 138 nM. The viability at 48 h, 20 µM in series [2] is 79.8 ± 3.3%.
For `CCOCCOc1ccc2cc(-c3cn(CC4CC4)c4ncnc(N)c34)ccc2c1` [2 c, 5‐[2‐(2‐Ethoxyethoxy)naphthalen‐6‐yl]‐7‐(cyclopropylmethyl)‐7H‐pyrrolo[2,3‐d]pyrimidin‐4‐amine], in series [1], the viability at 20 µM came to 93.1 ± 1.4%. For the same compound, the viability at 48 h, 20 µM in series [2] worked out at 73 ± 4.1%.
As for `COc1ccccc1-c1cn(CC2CC2)c2ncnc(N)c12` [2 d, 7‐(Cyclopropylmethyl)‐5‐(2‐methoxyphenyl)‐7H‐pyrrolo[2,3‐d]pyrimidin‐4‐amine], the viability at 20 µM in series [1] was determined as 107 ± 6%. Further, the IC50 in series [3] was > 2000 nM. Also, the viability at 48 h, 20 µM in series [2] was 63.8 ± 1.5%.
The matching figures for `COc1ccc(-c2cn(CC3CC3)c3ncnc(N)c23)cc1OC` [2 e, 7‐(Cyclopropylmethyl)‐5‐(3,4‐dimethoxyphenyl)‐7H‐pyrrolo[2,3‐d]pyrimidin‐4‐amine]: 110 ± 10.9%, > 2000 nM and 88.8 ± 0.7%.
Regarding `COc1ccc2cc(-c3cn(CC4CCN(C(C)=O)CC4)c4ncnc(N)c34)ccc2c1` [2 f, 1‐{4‐[(4‐Amino‐5‐(2‐methoxynaphthalen‐6‐yl)‐7H‐pyrrolo[2,3‐d]pyrimidin‐7‐yl)methyl]piperidin‐1‐yl}ethanone], the viability at 20 µM in series [1] stood at 35.3 ± 2.2%. Besides, the IC50 in series [3] turned out to be 210 ± 68 nM. Further, the viability at 48 h, 20 µM in series [2] was 92.1 ± 3.1%.
As to `CCOc1ccc2cc(-c3cn(CC4CCN(C(C)=O)CC4)c4ncnc(N)c34)ccc2c1` [2 g, 1‐{4‐[(4‐Amino‐5‐(2‐ethoxynaphthalen‐6‐yl)‐7H‐pyrrolo[2,3‐d]pyrimidin‐7‐yl)methyl]piperidin‐1‐yl}ethanone], in series [1], the “antiplasmodial activity” value was “moderate antiplasmodial activity”, the viability at 20 µM stood at 9.3 ± 1.6% and the IC50 turned out to be 14200 ± 1700 nM. The IC50 in series [3] is 530 ± 185 nM. For the same compound, the viability at 48 h, 20 µM in series [2] is 92.8 ± 5.7%.
Turning to `CCOCCOc1ccc2cc(-c3cn(CC4CCN(C(C)=O)CC4)c4ncnc(N)c34)ccc2c1` [2 h, 1‐{4‐{[5‐(2‐(2‐Ethoxyethoxy)naphthalen‐6‐yl)‐4‐amino‐7H‐pyrrolo[2,3‐d]pyrimidin‐7‐yl]methyl}piperidin‐1‐yl}ethanone], the viability at 20 µM in series [1] came out at 62.2 ± 9%. Also, the IC50 in series [3] is > 2000 nM. The viability at 48 h, 20 µM in series [2] was found to be 94.4 ± 9.3%.
Consider `COc1ccccc1-c1cn(CC2CCN(C(C)=O)CC2)c2ncnc(N)c12` [2 i, 1‐{4‐[(4‐Amino‐5‐(2‐methoxyphenyl)‐7H‐pyrrolo[2,3‐d]pyrimidin‐7‐yl)methyl]piperidin‐1‐yl}ethanone], for which the viability at 20 µM in series [1] came to 121 ± 8.6%. Moreover, in series [3], the IC50 is > 2000 nM. Moreover, the viability at 48 h, 20 µM in series [2] is 93.3 ± 3.2%.
Turning to `COc1ccc(-c2cn(CC3CCN(C(C)=O)CC3)c3ncnc(N)c23)cc1OC` [2 j, 1‐{4‐[(4‐Amino‐5‐(3,4‐dimethoxyphenyl)‐7H‐pyrrolo[2,3‐d]pyrimidin‐7‐yl)methyl]piperidin‐1‐yl}ethanone], in series [1], the “antiplasmodial activity” value is “moderate antiplasmodial activity”, the viability at 20 µM was 2.8 ± 3.9% and the IC50 worked out at 12100 ± 11400 nM. In series [3], the IC50 is > 2000 nM. Moreover, the viability at 48 h, 20 µM in series [2] turned out to be 79.3 ± 0.8%.
Turning to `COc1ccccc1-c1cn(CCC2CCN(C(=O)OC(C)(C)C)CC2)c2ncnc(N)c12` [2 k, tert ‐Butyl 4‐{2‐[4‐amino‐5‐(2‐methoxyphenyl)‐7H‐pyrrolo[2,3‐d]pyrimidin‐7‐yl]ethyl}piperidine‐1‐carboxylate], the viability at 20 µM in series [1] is 62 ± 2.1%. The viability at 48 h, 20 µM in series [2] came to 78.9 ± 0.1%.
As to `COc1ccc(-c2cn(CCC3CCN(C(=O)OC(C)(C)C)CC3)c3ncnc(N)c23)cc1OC` [2 l, tert ‐Butyl 4‐{2‐[4‐amino‐5‐(3,4‐dimethoxyphenyl)‐7H‐pyrrolo[2,3‐d]pyrimidin‐7‐yl]ethyl}piperidine‐1‐carboxylate], in series [1], the viability at 20 µM stood at 66.8 ± 3.9%. Besides, in series [3], the 50% inhibitory concentration (IC50) is > 2000 nM. Also, the viability at 48 h, 20 µM in series [2] was 82.4 ± 1.4%.
On to `CCOc1ccc2cc(-c3cn(CCN4CCOCC4)c4ncnc(N)c34)ccc2c1` [2 m, 5‐(2‐Ethoxynaphthalen‐6‐yl)‐7‐(2‐morpholinoethyl)‐7H‐pyrrolo[2,3‐d]pyrimidin‐4‐amine], for which, in series [1], the “antiplasmodial activity” value was “moderate antiplasmodial activity”, the viability at 20 µM amounted to 12 ± 2.6% and the concentration for half-maximal inhibition (IC50) amounted to 8200 ± 3100 nM. For the same compound, the viability at 48 h, 20 µM in series [2] stood at 47 ± 7%. Further, the “cytotoxicity in vitro in HeLa cell assay (in words)” value in series [4] was “moderate cytotoxicity”.
Regarding `COc1ccccc1-c1cn(CCN2CCOCC2)c2ncnc(N)c12` [2 n, 5‐(2‐Methoxyphenyl)‐7‐(2‐morpholinoethyl)‐7H‐pyrrolo[2,3‐d]pyrimidin‐4‐amine], the viability at 20 µM in series [1] was 95 ± 1%. Also, in series [3], the IC50 was > 2000 nM. Also, the viability at 48 h, 20 µM in series [2] was found to be 112 ± 2.8%.
Consider `COc1ccc(-c2cn(CCN3CCOCC3)c3ncnc(N)c23)cc1OC` [2 o, 5‐(3,4‐Dimethoxyphenyl)‐7‐(2‐morpholinoethyl)‐7H‐pyrrolo[2,3‐d]pyrimidin‐4‐amine], for which the viability at 20 µM in series [1] was 57 ± 6.6%. Besides, in series [3], the IC50 is > 2000 nM. Also, the viability at 48 h, 20 µM in series [2] worked out at 88 ± 11.8%.
Turning to `COc1ccccc1-c1cn(Cc2ccccc2)c2ncnc(N)c12` [2 p, 7‐Benzyl‐5‐(2‐methoxyphenyl)‐7H‐pyrrolo[2,3‐d]pyrimidin‐4‐amine], in series [1], the viability at 20 µM came to 72.4 ± 13.3%. Besides, in series [2], the viability at 48 h, 20 µM stood at 97 ± 12.5%.
Consider `COc1ccc(-c2cn(Cc3ccccc3)c3ncnc(N)c23)cc1OC` [2 q, 7‐Benzyl‐5‐(3,4‐dimethoxyphenyl)‐7H‐pyrrolo[2,3‐d]pyrimidin‐4‐amine], for which the viability at 20 µM in series [1] was 110 ± 4.2%. The viability at 48 h, 20 µM in series [2] is 95.4 ± 0.5%.
In the case of `CCN(CC)CCCC(C)Nc1ccnc2cc(Cl)ccc12` (stereo not shown) [Chloroquine, reference compound], the IC50 in series [1] came to 15 nM.
